{"source": "ChEMBL document CHEMBL1127327", "about": "“Novel series of TSAO-T derivatives. Synthesis and anti-HIV-1 activity of 4-, 5-, and 6-substituted pyrimidine analogues” (J Med Chem, 1994)", "key": {"[1]": {"system": "Human immunodeficiency virus", "assay": "Effective concentration against HIV-1 induced cytopathicity in MT-4 cells", "format": "functional, organism-based, MT4", "summary_of_the_method": "(§1)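 MT-4 cells at 5 × 10^5 cells/mL, infected with HIV-1 or HIV-2 at 100 CCID50 per mL, then mixed 1:1 with serial compound dilutions. After 5 days, viable cells in infected and mock-infected cultures were counted by trypan blue exclusion. EC50 is the concentration giving a 50% reduction in virus-induced loss of viable cells.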"}, "CCRF-CEM [2]": {"system": "CCRF-CEM", "assay": "Effective concentration against HIV-1 induced cytopathicity in CEM cells", "format": "functional, cell-based", "settings": "Homo sapiens", "summary_of_the_method": "(§2)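 CEM cells at 5 × 10^5 cells/mL in fresh medium, infected with HIV-1 or HIV-2 at 100 CCID50 per mL of suspension, then mixed 1:1 with serial compound dilutions. Virus-induced syncytia were counted microscopically after 4 days. EC50 is the concentration reducing syncytium number by 50%.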"}, "MT4 [3]": {"system": "MT4", "assay": "Selectivity index (ratio CC50/EC50) in MT-4 cells is measured", "format": "functional", "summary_of_the_method": "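Ratio of CC50 to EC50, both from MT-4 cultures read after 5 days by trypan blue viable-cell counts. CC50 is the concentration reducing mock-infected MT-4 cell number by 50%. EC50 comes from HIV-infected MT-4 cells (100 CCID50 per mL, 5 × 10^5 cells/mL).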"}, "CCRF-CEM [4]": {"system": "CCRF-CEM", "assay": "Effective concentration against HIV-2 induced cytopathicity in CEM cells", "format": "functional, cell-based", "settings": "Homo sapiens", "summary_of_the_method": "as §2"}, "MT4 [5]": {"system": "MT4", "assay": "Concentration required for 50% of cell death on MT-4 cell lines", "format": "functional, Homo sapiens", "summary_of_the_method": "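Mock-infected MT-4 cells (5 × 10^5 cells/mL) in fresh culture medium, mixed in microtiter wells with dilutions of test compound. After 5 days, viable cells counted by trypan blue staining. CC50 taken as the compound concentration that reduces the number of mock-infected MT-4 cells by 50%.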"}, "MT4 [6]": {"system": "MT4", "assay": "Effective concentration against HIV-2 induced cytopathicity in MT-4 cells", "format": "functional, cell-based", "settings": "Homo sapiens", "summary_of_the_method": "as §1"}, "[7]": {"settings": "Human immunodeficiency virus 1, MT4"}}, "note": "“And” between values parts separate entries of the source, which are not always exact repeats. Equal entries are not always repeated.", "data": [{"smiles": "COC(=N)c1cc(=O)[nH]c(=O)n1[C@@H]1O[C@H](CO[Si](C)(C)C(C)(C)C)[C@@]2(OS(=O)(=O)C=C2N)[C@H]1O[Si](C)(C)C(C)(C)C", "values": [{"measurement": "EC50", "setting": "[1]; mt4", "result": "2.7 µM and > 6.3 µM"}, {"measurement": "EC50", "setting": "CCRF-CEM [2]", "result": 1.1, "unit": "µM"}, {"measurement": "Selectivity index", "setting": "MT4 [3]", "result": 4.1}, {"measurement": "EC50", "setting": "CCRF-CEM [4]", "result": "> 6.3", "unit": "µM"}, {"measurement": "CC50", "setting": "MT4 [5]", "result": 11, "unit": "µM"}]}, {"smiles": "CC(C)(C)[Si](C)(C)OC[C@H]1O[C@@H](n2cc(Br)c(=O)[nH]c2=O)[C@H](O[Si](C)(C)C(C)(C)C)[C@]12OS(=O)(=O)C=C2N", "values": [{"measurement": "EC50", "setting": "[1]; mt4", "result": "0.32 µM and > 2.4 µM"}, {"measurement": "Selectivity index", "setting": "MT4 [3]", "result": 11}, {"measurement": "CC50", "setting": "MT4 [5]", "result": 3.6, "unit": "µM"}]}, {"smiles": "CC(C)(C)[Si](C)(C)OC[C@H]1O[C@@H](n2cc(I)c(=O)[nH]c2=O)[C@H](O[Si](C)(C)C(C)(C)C)[C@]12OS(=O)(=O)C=C2N", "values": [{"measurement": "EC50", "setting": "CCRF-CEM [2]", "result": 0.03, "unit": "µM"}, {"measurement": "Selectivity index", "setting": "MT4 [3]", "result": 133}, {"measurement": "EC50", "setting": "CCRF-CEM [4]", "result": "> 5.7", "unit": "µM"}, {"measurement": "CC50", "setting": "MT4 [5]", "result": 12, "unit": "µM"}]}, {"smiles": "CC(C)(C)[Si](C)(C)OC[C@H]1O[C@@H](n2c(C#N)cc(=O)[nH]c2=O)[C@H](O[Si](C)(C)C(C)(C)C)[C@]12OS(=O)(=O)C=C2N", "values": [{"measurement": "EC50", "setting": "[1]; [7]", "result": 3.6, "unit": "µM"}, {"measurement": "EC50", "setting": "[1]; mt4", "result": 3.6, "unit": "µM"}, {"measurement": "EC50", "setting": "CCRF-CEM [2]", "result": 2.1, "unit": "µM"}, {"measurement": "Selectivity index", "setting": "MT4 [3]", "result": 3}, {"measurement": "EC50", "setting": "CCRF-CEM [4]", "result": "> 6.6", "unit": "µM"}, {"measurement": "CC50", "setting": "MT4 [5]", "result": 11, "unit": "µM"}]}, {"smiles": "CNc1nc(=O)n([C@@H]2O[C@H](CO[Si](C)(C)C(C)(C)C)[C@@]3(OS(=O)(=O)C=C3N)[C@H]2O[Si](C)(C)C(C)(C)C)cc1C", "values": [{"measurement": "EC50", "setting": "CCRF-CEM [2]", "result": 0.11, "unit": "µM"}, {"measurement": "Selectivity index", "setting": "MT4 [3]", "result": 217}, {"measurement": "EC50", "setting": "CCRF-CEM [4]", "result": "> 33", "unit": "µM"}, {"measurement": "CC50", "setting": "MT4 [5]", "result": 26, "unit": "µM"}]}, {"smiles": "CC(C)(C)[Si](C)(C)OC[C@H]1O[C@@H](n2cc(C(F)(F)F)c(=O)[nH]c2=O)[C@H](O[Si](C)(C)C(C)(C)C)[C@]12OS(=O)(=O)C=C2N", "values": [{"measurement": "EC50", "setting": "[1]; mt4", "result": "0.82 µM and > 6.2 µM"}, {"measurement": "EC50", "setting": "CCRF-CEM [2]", "result": 0.77, "unit": "µM"}, {"measurement": "Selectivity index", "setting": "MT4 [3]", "result": 17}, {"measurement": "EC50", "setting": "CCRF-CEM [4]", "result": "> 6.2", "unit": "µM"}, {"measurement": "CC50", "setting": "MT4 [5]", "result": 14, "unit": "µM"}]}, {"smiles": "CC(C)(C)[Si](C)(C)OC[C@H]1O[C@@H](n2ccc(=O)[nH]c2=O)[C@H](O[Si](C)(C)C(C)(C)C)C12OS(=O)(=O)C=C2N", "note": "(some centres undefined)", "values": [{"measurement": "Selectivity index", "setting": "MT4 [3]", "result": 74}, {"measurement": "CC50", "setting": "MT4 [5]", "result": 14, "unit": "µM"}]}, {"smiles": "CC(C)(C)[Si](C)(C)OC[C@H]1O[C@@H](n2cc(F)c(=O)[nH]c2=O)[C@H](O[Si](C)(C)C(C)(C)C)[C@]12OS(=O)(=O)C=C2N", "values": [{"measurement": "EC50", "setting": "[1]; mt4", "result": "0.5 µM and > 1.3 µM"}, {"measurement": "EC50", "setting": "CCRF-CEM [2]", "result": 0.34, "unit": "µM"}, {"measurement": "Selectivity index", "setting": "MT4 [3]", "result": 10}, {"measurement": "EC50", "setting": "CCRF-CEM [4]", "result": "> 6.7", "unit": "µM"}, {"measurement": "CC50", "setting": "MT4 [5]", "result": 5, "unit": "µM"}]}, {"smiles": "Cc1cn([C@@H]2O[C@H](CO[Si](C)(C)C(C)(C)C)[C@@]3(OS(=O)(=O)C=C3N)[C@H]2O[Si](C)(C)C(C)(C)C)c(=O)nc1N(C)C", "values": [{"measurement": "EC50", "setting": "[1]; [7]", "result": 0.16, "unit": "µM"}, {"measurement": "EC50", "setting": "MT4 [6]", "result": "> 32", "unit": "µM"}, {"measurement": "Selectivity index", "setting": "MT4 [3]", "result": 388}, {"measurement": "CC50", "setting": "MT4 [5]", "result": 62, "unit": "µM"}]}, {"smiles": "CCc1cn([C@@H]2O[C@H](CO[Si](C)(C)C(C)(C)C)[C@@]3(OS(=O)(=O)C=C3N)[C@H]2O[Si](C)(C)C(C)(C)C)c(=O)[nH]c1=O", "values": [{"measurement": "Selectivity index", "setting": "MT4 [3]", "result": 88}, {"measurement": "CC50", "setting": "MT4 [5]", "result": 5.3, "unit": "µM"}]}, {"smiles": "CN(C)c1ccn([C@@H]2O[C@H](CO[Si](C)(C)C(C)(C)C)[C@@]3(OS(=O)(=O)C=C3N)[C@H]2O[Si](C)(C)C(C)(C)C)c(=O)n1", "values": [{"measurement": "EC50", "setting": "CCRF-CEM [2]", "result": 0.75, "unit": "µM"}, {"measurement": "Selectivity index", "setting": "MT4 [3]", "result": 252}, {"measurement": "EC50", "setting": "CCRF-CEM [4]", "result": "> 166", "unit": "µM"}, {"measurement": "CC50", "setting": "MT4 [5]", "result": "> 166", "unit": "µM"}]}, {"smiles": "Cc1cn([C@@H]2O[C@H](CO[Si](C)(C)C(C)(C)C)[C@@]3(OS(=O)(=O)C=C3N)[C@H]2O[Si](C)(C)C(C)(C)C)c(=O)nc1N", "values": [{"measurement": "EC50", "setting": "CCRF-CEM [2]", "result": 0.05, "unit": "µM"}, {"measurement": "Selectivity index", "setting": "MT4 [3]", "result": 250}, {"measurement": "EC50", "setting": "CCRF-CEM [4]", "result": "> 13.5", "unit": "µM"}, {"measurement": "CC50", "setting": "MT4 [5]", "result": 30, "unit": "µM"}]}, {"smiles": "CNc1ccn([C@@H]2O[C@H](CO[Si](C)(C)C(C)(C)C)[C@@]3(OS(=O)(=O)C=C3N)[C@H]2O[Si](C)(C)C(C)(C)C)c(=O)n1", "values": [{"measurement": "EC50", "setting": "[1]; mt4", "result": "0.68 µM and > 6.8 µM"}, {"measurement": "EC50", "setting": "CCRF-CEM [2]", "result": 3.38, "unit": "µM"}, {"measurement": "Selectivity index", "setting": "MT4 [3]", "result": 18}, {"measurement": "EC50", "setting": "CCRF-CEM [4]", "result": "> 6.8", "unit": "µM"}, {"measurement": "CC50", "setting": "MT4 [5]", "result": 12, "unit": "µM"}]}, {"smiles": "CC(C)(C)[Si](C)(C)OC[C@H]1O[C@@H]2[C@H](O[Si](C)(C)C(C)(C)C)[C@]13OS(=O)(=O)C=C3Nc1cc(=O)[nH]c(=O)n12", "values": [{"measurement": "EC50", "setting": "[1]; mt4", "result": "5.9 µM and > 12 µM"}, {"measurement": "Selectivity index", "setting": "MT4 [3]", "result": 2.7}, {"measurement": "CC50", "setting": "MT4 [5]", "result": 16, "unit": "µM"}]}, {"smiles": "CC(C)(C)[Si](C)(C)OC[C@H]1O[C@@H](n2ccc(N)nc2=O)[C@H](O[Si](C)(C)C(C)(C)C)[C@]12OS(=O)(=O)C=C2N", "values": [{"measurement": "EC50", "setting": "CCRF-CEM [2]", "result": 1.39, "unit": "µM"}, {"measurement": "Selectivity index", "setting": "MT4 [3]", "result": 460}, {"measurement": "EC50", "setting": "CCRF-CEM [4]", "result": "> 350", "unit": "µM"}, {"measurement": "CC50", "setting": "MT4 [5]", "result": "> 350", "unit": "µM"}]}, {"smiles": "Cc1cn([C@@H]2O[C@H](CO[Si](C)(C)C(C)(C)C)C3(OS(=O)(=O)C=C3N)[C@H]2O[Si](C)(C)C(C)(C)C)c(=O)[nH]c1=O", "note": "(some centres undefined)", "values": [{"measurement": "EC50", "setting": "CCRF-CEM [2]", "result": 0.044, "unit": "µM"}, {"measurement": "Selectivity index", "setting": "MT4 [3]", "result": 217}, {"measurement": "EC50", "setting": "CCRF-CEM [4]", "result": "> 7", "unit": "µM"}, {"measurement": "CC50", "setting": "MT4 [5]", "result": 13, "unit": "µM"}]}]}
